In the M2OR odorant receptor database:

Target: T1, UniProt E1BM68
T1 sequence (whole entry): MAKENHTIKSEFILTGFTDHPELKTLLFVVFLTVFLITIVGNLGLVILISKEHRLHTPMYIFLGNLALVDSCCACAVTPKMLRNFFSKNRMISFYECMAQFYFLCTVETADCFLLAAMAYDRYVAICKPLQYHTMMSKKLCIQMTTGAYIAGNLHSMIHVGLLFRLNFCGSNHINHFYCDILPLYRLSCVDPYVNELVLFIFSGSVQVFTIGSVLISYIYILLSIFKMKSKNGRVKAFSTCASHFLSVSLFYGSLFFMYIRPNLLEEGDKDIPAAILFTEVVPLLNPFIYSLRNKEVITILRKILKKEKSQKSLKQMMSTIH
Details: stereoisomer not certain
Procedure, shortened: (§1)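 Whether a receptor–molecule pair is responsive (active) rests on the original authors' judgment that its measured signal was statistically different from baseline. Pairs without that judgment are non-responsive (inactive). Sources used varied assay methods, commonly transient luciferase assays in mammalian cell lines.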
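Note: active if original authors judged signal statistically different from baseline.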

Odorant receptor agonist call, inactive:
CCc1cnc(C)c(C)n1
COC1=C(C)OC(C)C1=O (stereo not given)

Odorant receptor agonist call, active:
C=Cc1cnccn1
CCc1nccnc1C
CC1CCc2nccnc21 (stereo not given)
Cc1cnccn1
Cc1cncc(C)n1
COc1nccnc1CC(C)C
CCc1nccnc1OC
Cc1cnc(C)c(C)n1
CCc1nccnc1C(C)=O
CC(=O)c1cnccn1
CC(=O)c1nccnc1C
Cc1nccnc1C

Target: T2, UniProt E9Q9Z6
T2 sequence (whole entry): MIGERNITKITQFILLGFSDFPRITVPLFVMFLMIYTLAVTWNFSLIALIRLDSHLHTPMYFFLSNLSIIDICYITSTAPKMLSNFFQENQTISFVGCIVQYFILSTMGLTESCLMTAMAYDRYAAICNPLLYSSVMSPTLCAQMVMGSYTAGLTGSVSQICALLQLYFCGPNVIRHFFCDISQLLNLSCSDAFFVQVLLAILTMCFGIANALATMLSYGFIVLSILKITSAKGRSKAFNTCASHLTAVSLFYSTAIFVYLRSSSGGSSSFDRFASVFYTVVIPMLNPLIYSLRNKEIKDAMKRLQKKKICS
Details: stereoisomer not certain
Procedure, shortened: as §1

Odorant receptor agonist call, inactive:
O=C1CCCCCC=CCCCCCCCCO1
O=C1CCCCCCCCC1
C1CCCCCCCCCCCCCC1
O=C1CCCCCCCCCC1
CCC(=O)OCC(C)(C)OC(C)C1CCCC(C)(C)C1 (stereo not given)
CC1C(C)(C)C2=C(C(=O)CCC2)C1(C)C (stereo not given)
CCCCCCCC(=O)CCCCCCC

Odorant receptor agonist call, active:
CC(=O)c1c(C)c([N+](=O)[O-])c(C(C)(C)C)c([N+](=O)[O-])c1C
O=C1CCCCCCCCCCCCCC1
OC1CCCCCCCCCCCCCC1
O=C1CCCCCCC=CCCCCCCC1
CCCCCCCCCCCCCC(C)=O
O=C1C=CCCCCCCCCCCCCO1
O=C1CCCC=CCCCCCCCCCC1
CC1CCCCCCCCCCCCC(=O)C1 (stereo not given)
CC1CC=CCCCCCCCCC(=O)C1 (stereo not given)
CC1CCCCCCCCCCCC(=O)C1 (stereo not given)

Target: T3, UniProt E9QAT7
T3 sequence (whole entry): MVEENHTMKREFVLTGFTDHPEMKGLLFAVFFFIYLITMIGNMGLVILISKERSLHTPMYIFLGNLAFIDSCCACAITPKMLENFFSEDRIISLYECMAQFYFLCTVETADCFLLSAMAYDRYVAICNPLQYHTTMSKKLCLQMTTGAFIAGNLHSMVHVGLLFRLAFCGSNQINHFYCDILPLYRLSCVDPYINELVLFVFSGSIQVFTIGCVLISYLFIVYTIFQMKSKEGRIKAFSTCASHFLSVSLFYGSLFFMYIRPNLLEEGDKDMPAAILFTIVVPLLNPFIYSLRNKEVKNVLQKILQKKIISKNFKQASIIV
Details: stereoisomer not certain
Procedure, shortened: as §1

Odorant receptor agonist call, active:
CCc1cnc(C)c(C)n1
Cc1cncc(C)n1
CCc1nccnc1OC
Cc1cnc(C)c(C)n1

Odorant receptor agonist call, inactive:
C=Cc1cnccn1
CCc1nccnc1C
CC1CCc2nccnc21 (stereo not given)
Cc1cnccn1
COc1nccnc1CC(C)C
CCc1nccnc1C(C)=O
CC(=O)c1cnccn1
COC1=C(C)OC(C)C1=O (stereo not given)
CC(=O)c1nccnc1C
Cc1nccnc1C
